The source made the active and inactive calls. The calls are words filed in the database; no cut-off is given here.
What was measured:
Mus musculus [1] = assay: Acute toxicity in Swiss albino mouse assessed as lethal effect at 25 mg/kg/day, po after 72 hrs; format: organism-based; parameters: route oral; conditions: in vivo
Summary of the method: (§1)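 Oral single dose suspended in 0.5% carboxymethylcellulose, given after a 24 h fast; food and water returned 1 h after dosing. Vehicle-only controls. Mice observed at 1 h, then once daily for 72 h, for toxic signs and mortality.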

Mus musculus [2] = assay: Antiinflammatory activity against carrageenan-induced paw edema in Swiss albino mouse assessed as swelling thickness at 50 mg/kg, po after 180 mins; format: functional
Summary of the method: (§2)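 Oral dosing in 0.5% CMC; vehicle to controls. Then carrageenan (0.5 mg/25 ll, freshly suspended in 154 mM saline) injected into the right hind paw subplantar tissue; saline into the left paw. Right-left footpad thickness difference measured by dial gauge calliper every 90 min over 6 h. Inhibition % is relative to vehicle control. n = 6; mean ± SEM.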

Mus musculus [3] = assay: Antiinflammatory activity against carrageenan-induced paw edema in Swiss albino mouse assessed as swelling thickness at 200 mg/kg, po after 360 mins; format: functional; summary of the method: as §2
Mus musculus [4] = assay: Antiinflammatory activity against carrageenan-induced paw edema in Swiss albino mouse assessed as swelling thickness at 25 mg/kg, po after 180 mins; format: functional; summary of the method: as §2
Mus musculus [5] = assay: Inhibition of p-benzoquinone-induced writhing in Swiss albino mouse at 200 mg/kg, po relative to control; format: functional
Summary of the method: (§3)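 Mice, n = 6 per group, dosed orally with a suspension in 0.5% sodium CMC. 60 min later, 0.1 ml/10 g of 2.5% […] p-benzoquinone in distilled water given ip. Abdominal writhes counted per animal for 15 min, starting 5 min after injection. Expressed as % change in mean writhing count versus vehicle controls.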

Mus musculus [6] = assay: Gastric-ulcerogenic effect in Swiss albino mouse assessed as lesions at 25 mg/kg, po; format: functional, organism-based; parameters: dose 25 mg/kg
Summary of the method: (§4)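 Mice killed under deep ether anesthesia 3 h after the writhing test; the oral dose in 0.5% CMC was the one used in that test. Stomachs removed, opened along the great curvature and examined under a dissecting microscope for lesions or bleeding. Reported as ratio of ulceration; n = 6.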

Mus musculus [7] = assay: Antiinflammatory activity against carrageenan-induced paw edema in Swiss albino mouse assessed as swelling thickness at 25 mg/kg, po after 90 mins; format: functional; summary of the method: as §2
Mus musculus [8] = assay: Antiinflammatory activity against carrageenan-induced paw edema in Swiss albino mouse assessed as swelling thickness at 50 mg/kg, po after 270 mins; format: functional; summary of the method: as §2
Mus musculus [9] = assay: Antiinflammatory activity against carrageenan-induced paw edema in Swiss albino mouse assessed as swelling thickness at 200 mg/kg, po after 270 mins; format: functional; summary of the method: as §2
Mus musculus [10] = assay: Inhibition of carrageenan-induced paw edema in Swiss albino mouse at 100 mg/kg, po after 180 mins relative to control; format: functional; conditions: 3 h; summary of the method: as §2
Mus musculus [11] = assay: Acute toxicity in Swiss albino mouse assessed as lethal effect at 100 mg/kg/day, po after 72 hrs; format: organism-based; parameters: route oral; conditions: in vivo; summary of the method: as §1
Mus musculus [12] = assay: Antiinflammatory activity against carrageenan-induced paw edema in Swiss albino mouse assessed as swelling thickness at 25 mg/kg, po after 360 mins; format: functional; summary of the method: as §2
Mus musculus [13] = assay: Analgesic activity against p-benzoquinone-induced abdominal constriction in Swiss albino mouse assessed as number of writhings at 25 mg/kg, po; format: functional, Abdomen
Summary of the method: (§5)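 Test samples given orally in 0.5% CMC; vehicle to controls. 60 min later, 2.5% (v/v) p-benzoquinone in distilled water, 0.1 ml/10 g, given i.p. Mice housed singly; writhes counted for 15 min starting 5 min after injection. Activity is % change from vehicle controls. n = 6; mean ± SEM.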

Mus musculus [14] = assay: Analgesic activity against p-benzoquinone-induced abdominal constriction in Swiss albino mouse assessed as number of writhings at 100 mg/kg, po; format: functional, Abdomen; summary of the method: as §5
Mus musculus [15] = assay: Inhibition of carrageenan-induced paw edema in Swiss albino mouse at 100 mg/kg, po after 90 mins relative to control; format: functional; conditions: 1.5 h; summary of the method: as §2
Mus musculus [16] = assay: Inhibition of p-benzoquinone-induced writhing in Swiss albino mouse at 50 mg/kg, po relative to control; format: functional; summary of the method: as §3
Mus musculus [17] = assay: Antiinflammatory activity against carrageenan-induced paw edema in Swiss albino mouse assessed as swelling thickness at 100 mg/kg, po after 360 mins; format: functional; summary of the method: as §2
Mus musculus [18] = assay: Inhibition of carrageenan-induced paw edema in Swiss albino mouse at 50 mg/kg, po after 360 mins relative to control; format: functional; conditions: 6 h
Summary of the method: (§6)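 Mice, n = 6 per group. Test agent given orally as a suspension in 0.5% sodium CMC in distilled water; controls received vehicle only. Afterwards, 0.5 mg/25 ll carrageenan in saline (154 mM NaCl) injected subplantar into the right hind paw, saline into the left. Right-minus-left footpad thickness measured by dial gauge caliper every 90 min for 6 h. Inhibition is relative to vehicle-control group means.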

Mus musculus [19] = assay: Acute toxicity in Swiss albino mouse assessed as lethal effect at 50 mg/kg/day, po after 72 hrs; format: organism-based; parameters: route oral; conditions: in vivo; summary of the method: as §1
Mus musculus [20] = assay: Analgesic activity against p-benzoquinone-induced abdominal constriction in Swiss albino mouse assessed as number of writhings at 200 mg/kg, po; format: functional, Abdomen; summary of the method: as §5
Mus musculus [21] = assay: Inhibition of carrageenan-induced paw edema in Swiss albino mouse at 50 mg/kg, po after 270 mins relative to control; format: functional; conditions: 4.5 h; summary of the method: as §6
Mus musculus [22] = assay: Antiinflammatory activity against carrageenan-induced paw edema in Swiss albino mouse assessed as swelling thickness at 25 mg/kg, po after 270 mins; format: functional; summary of the method: as §2
Mus musculus [23] = assay: Inhibition of carrageenan-induced paw edema in Swiss albino mouse at 100 mg/kg, po after 360 mins relative to control; format: functional; conditions: 6 h; summary of the method: as §2
Mus musculus [24] = assay: Inhibition of p-benzoquinone-induced writhing in Swiss albino mouse at 25 mg/kg, po relative to control; format: functional; summary of the method: as §3
Mus musculus [25] = assay: Gastric-ulcerogenic effect in Swiss albino mouse assessed as lesions at 50 mg/kg, po; format: functional, organism-based; parameters: dose 50 mg/kg; summary of the method: as §4
Mus musculus [26] = assay: Inhibition of carrageenan-induced paw edema in Swiss albino mouse at 50 mg/kg, po after 90 mins relative to control; format: functional; conditions: 1.5 h; summary of the method: as §6
Mus musculus [27] = assay: Antiinflammatory activity against carrageenan-induced paw edema in Swiss albino mouse assessed as swelling thickness at 200 mg/kg, po after 90 mins; format: functional; summary of the method: as §2
Mus musculus [28] = assay: Antiinflammatory activity against carrageenan-induced paw edema in Swiss albino mouse assessed as swelling thickness at 100 mg/kg, po after 90 mins; format: functional; summary of the method: as §2
Mus musculus [29] = assay: Acute toxicity in Swiss albino mouse assessed as lethal effect at 200 mg/kg/day, po after 72 hrs; format: organism-based; parameters: route oral; conditions: in vivo; summary of the method: as §1
Mus musculus [30] = assay: Antiinflammatory activity against carrageenan-induced paw edema in Swiss albino mouse assessed as swelling thickness at 200 mg/kg, po after 180 mins; format: functional; summary of the method: as §2
Mus musculus [31] = assay: Antiinflammatory activity against carrageenan-induced paw edema in Swiss albino mouse assessed as swelling thickness at 50 mg/kg, po after 360 mins; format: functional; summary of the method: as §2
Mus musculus [32] = assay: Antiinflammatory activity against carrageenan-induced paw edema in Swiss albino mouse assessed as swelling thickness at 50 mg/kg, po after 90 mins; format: functional; summary of the method: as §2
Mus musculus [33] = assay: Gastric-ulcerogenic effect in Swiss albino mouse assessed as lesions at 100 mg/kg, po; format: functional, organism-based; parameters: dose 100 mg/kg; summary of the method: as §4
Mus musculus [34] = assay: Inhibition of carrageenan-induced paw edema in Swiss albino mouse at 50 mg/kg, po after 180 mins relative to control; format: functional; conditions: 3 h; summary of the method: as §2
Mus musculus [35] = assay: Antiinflammatory activity against carrageenan-induced paw edema in Swiss albino mouse assessed as swelling thickness at 100 mg/kg, po after 180 mins; format: functional; summary of the method: as §2
Mus musculus [36] = assay: Inhibition of p-benzoquinone-induced writhing in Swiss albino mouse at 100 mg/kg, po relative to control; format: functional; summary of the method: as §3
Mus musculus [37] = assay: Antiinflammatory activity against carrageenan-induced paw edema in Swiss albino mouse assessed as swelling thickness at 100 mg/kg, po after 270 mins; format: functional; summary of the method: as §2
Mus musculus [38] = assay: Analgesic activity against p-benzoquinone-induced abdominal constriction in Swiss albino mouse assessed as number of writhings at 50 mg/kg, po; format: functional, Abdomen; summary of the method: as §5
Mus musculus [39] = assay: Inhibition of carrageenan-induced paw edema in Swiss albino mouse at 100 mg/kg, po after 270 mins relative to control; format: functional; conditions: 4.5 h; summary of the method: as §2

CS(=O)(=O)c1nc(-c2ccc(Cl)cc2)n[nH]1
Activity (Mus musculus [1]): Non-toxic | Activity (Mus musculus [2]): 46.2 10^-2mm | Activity (Mus musculus [3]): 76.1 10^-2mm | Activity (Mus musculus [4]): 62.8 10^-2mm | inhibition in vivo at 200 mg/kg (Mus musculus [5]): 8.9% | Activity (Mus musculus [6]): Active | Activity (Mus musculus [7]): 55.2 10^-2mm | Activity (Mus musculus [8]): 47.9 10^-2mm | Activity (Mus musculus [9]): 69.4 10^-2mm | inhibition in vivo at 100 mg/kg (Mus musculus [10]): 16.9% | Activity (Mus musculus [11]): Non-toxic | Activity (Mus musculus [12]): 75.4 10^-2mm | Activity (Mus musculus [13]): 42.8 | Activity (Mus musculus [14]): 31 | inhibition in vivo at 100 mg/kg (Mus musculus [15]): 16.3% | inhibition in vivo at 50 mg/kg (Mus musculus [16]): 42.8% | Activity (Mus musculus [17]): 51.2 10^-2mm | inhibition in vivo at 50 mg/kg (Mus musculus [18]): 30.3% | Activity (Mus musculus [19]): Non-toxic | Activity (Mus musculus [20]): 46.8 | inhibition in vivo at 50 mg/kg (Mus musculus [21]): 26.1% | Activity (Mus musculus [22]): 69.5 10^-2mm | inhibition in vivo at 100 mg/kg (Mus musculus [23]): 25.6% | inhibition in vivo at 25 mg/kg (Mus musculus [24]): 16.7% | Activity (Mus musculus [25]): Active | inhibition in vivo at 50 mg/kg (Mus musculus [26]): 18% | Activity (Mus musculus [27]): 59.4 10^-2mm | Activity (Mus musculus [28]): 37.5 10^-2mm | Activity (Mus musculus [29]): Non-toxic | Activity (Mus musculus [30]): 65.8 10^-2mm | Activity (Mus musculus [31]): 50.2 10^-2mm | Activity (Mus musculus [32]): 43.6 10^-2mm | Activity (Mus musculus [33]): Active | inhibition in vivo at 50 mg/kg (Mus musculus [34]): 22.2% | Activity (Mus musculus [35]): 42.8 10^-2mm | inhibition in vivo at 100 mg/kg (Mus musculus [36]): 34.5% | Activity (Mus musculus [37]): 46.2 10^-2mm | Activity (Mus musculus [38]): 29.4 | inhibition in vivo at 100 mg/kg (Mus musculus [39]): 21.4%

Reference: ChEMBL document CHEMBL1142894, “Preparation of 5-aryl-3-alkylthio-l,2,4-triazoles and corresponding sulfones with antiinflammatory-analgesic activity” (Bioorg Med Chem, 2007)
